A short description of series [1]: MTT cytotoxicity assay in murine macrophage cells. Format: cell-based. The settings on record: mouse, RAW 264.7 murine macrophage cells.
Series [2] concerns iNOS. The series can be described thus: qPCR of LPS-induced iNOS expression in RAW264.7 cells. The format is cell-based, mouse. The settings on record: concentrations up to 10 μM; data not shown. Summed up: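 RAW264.7 cells were co-treated with LPS (100 ng/mL) and compound at 0.01–10 μM. Total RNA (0.5 μg) was DNase I-treated and reverse transcribed, and cDNAs were pooled per condition. SYBR Green real-time PCR array was normalised to GAPDH. Data come from three independent experiments and were compared by one-way ANOVA (p<0.05).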

The subject of series [3] is nitric oxide (NO) production. The series can be described thus: Griess assay of LPS stimulated nitric oxide production in RAW264.7 cells. Format: cell-based, murine. Conditions: concentrations up to 10 μM. Summed up: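 RAW264.7 cells were plated in RPMI1640 and held 24 h at 37 °C. Medium was replaced, then compound and E. coli 055:B5 LPS were added. Culture supernatant was reacted with Griess reagent (0.5% sulfanilamide, 0.05% N-1-naphthylethylenediamine dihydrochloride, 2.5% H3PO4) for 30 min at room temperature in the dark. Absorbance was read at 530 nm and converted to nitrite using a sodium nitrite standard curve.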

The subject of series [4] is phosphorylation of IκBα. The series can be described thus: Western blot analysis of phosphorylation of IκBα in RAW264.7 cells. The format is cell-based, mouse. Conditions: increasing concentrations, in the presence of LPS, 4 hr. The procedure, abridged:
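Cells were grown to near confluency and dosed with LPS plus compound at 37 °C. Lysates were made in SDS/2-mercaptoethanol loading buffer, sonicated 15 s and heated at 99.9 °C for 5 min. Proteins were run on 4–15% polyacrylamide SDS gels and transferred to membrane, which was blocked with 5% milk for 1 h. Probes were anti-phospho-IκB and anti-IκB (1:1000) with HRP secondary (1:3000, 1 h, room temperature), detected by chemiluminescence on X-ray film; β-actin served as control.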
In general terms: In western blotting, separated proteins are transferred to a membrane and probed.

The subject of series [5] is NF-κB. The series can be described thus: LPS-induced NF-κB luciferase reporter assay in RAW264.7 cells. The format is cell-based. The settings on record: Mus musculus, RAW264.7, read-out: inhibition of NF-κB. Summed up:
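RAW264.7 cells stably transfected with an NF-κB luciferase reporter were seeded at 5 × 10^4 cells per well in 96-well plates. After 24 h recovery, cells were exposed to test compound plus LPS (100 ng/mL) for 18 h. Lysates were mixed with luciferase assay reagent and luminescence was read. IC50 is given as mean ± SE, n = 3.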
Background: In a reporter assay the amount or activity of a reporter protein is the signal.

For series [6], the system named is RAW 264.7 cells. The series can be described thus: MTT cytotoxicity assay in murine macrophage cells. Format: cell-based.
Series [7] deals with HCT-116 cells. Briefly: Human colon tumor HCT-116 cytotoxicity assay. Format: cell-based. The settings on record: HCT-116, read-out: IC50 HCT-116.

7 compounds from article PMC3417756 (Bioorganic & medicinal chemistry, 2012) can be followed below.

`CCC(C)/C=C/[C@@H](O)[C@H](O)[C@@H](O)[C@@H](OC)C(=O)N[C@H]1CCCCNC1=O` (stereo partly shown) [compound 13, bengamide E’] showed an IC50 at 18 h in series [1] of over 50 µM.

Compound `CC1=C(O)C(=O)C=C2C1=CC=C1[C@@]2(C)CC[C@@]2(C)[C@@H]3C[C@](C)(C(=O)O)CC[C@]3(C)CC[C@]12C` [compound 5, celastrol, reference compound] came in with an IC50 at 18 h in series [1] of over 50 µM.

Take `CCCCCCCCCCCCCC(=O)O[C@H]1CC[C@H](NC(=O)[C@H](OC)[C@H](O)[C@@H](O)[C@H](O)/C=C/C(C)C)C(=O)NC1` [compound 6, bengamide A]: the “effect on iNOS expression” value in series [2] is “Neither 6 nor 7 showed NO inhibition activity or an effect on iNOS expression”. Further, the “inhibition of LPS stimulated NO production” value in series [3] is on record as “Neither 6 nor 7 showed NO inhibition activity”. For the same compound, in series [4], the IκBα phosphorylation entry is reported as “clear decrease in the levels of observed IκBα phosphorylation”. Moreover, the IC50 in series [5] was 0.08 µM. Also, the IC50 at 18 h in series [1] is over 50 µM. Moreover, in series [6], the “cytotoxicity to RAW 264.7 macrophage immune cells (in words)” value was “without cytotoxicity”.

As for `CCC(C)/C=C/[C@@H](O)[C@H](O)[C@@H](O)[C@@H](OC)C(=O)N[C@H]1CCCCN(C)C1=O` (stereo partly shown) [compound 14, bengamide F’], the IC50 at 18 h in series [1] is over 50 µM. Further, the IC50 in series [7] is 5.1 µM.

Turning to `CCCCCCCCCCCCCC(=O)O[C@H]1CC[C@H](NC(=O)[C@H](OC)[C@H](O)[C@@H](O)[C@H](O)/C=C/C(C)C)C(=O)N(C)C1` [compound 7, bengamide B], the “effect on iNOS expression” value in series [2] is “Neither 6 nor 7 showed NO inhibition activity or an effect on iNOS expression”. For the same compound, the “inhibition of LPS stimulated NO production” value in series [3] was “Neither 6 nor 7 showed NO inhibition activity”. Further, the IκBα phosphorylation entry in series [4] is “clear decrease in the levels of observed IκBα phosphorylation”. In addition, the IC50 in series [5] came to 0.09 µM. Besides, the IC50 at 18 h in series [1] is over 50 µM. Further, in series [6], the “cytotoxicity to RAW 264.7 macrophage immune cells (in words)” value was “without cytotoxicity”.

As for `CO[C@@H](C(=O)N[C@H]1CCCCNC1=O)[C@H](O)[C@@H](O)[C@H](O)/C=C/C(C)C` [compound 8, bengamide E], in series [4], the IκBα phosphorylation entry is “clear decrease in the levels of observed IκBα phosphorylation”. In series [1], the IC50 at 18 h was over 50 µM.

Compound `CO[C@@H](C(=O)N[C@H]1CC[C@@H](OC(=O)C2CCCCC2)CN(C)C1=O)[C@H](O)[C@@H](O)[C@H](O)/C=C/C(C)(C)C` [compound 12, LAF 389, reference compound] came in with an IC50 at 18 h in series [1] of over 50 µM.
